Measurements reported in ChEMBL document CHEMBL1155146, “Diphenyl furans and aza analogs: effects of structural modification on in vitro activity, DNA binding, and accumulation and distribution in trypanosomes” (Antimicrob Agents Chemother, 2007).
pIC50: −log10 of the molar value.

How the values were obtained:
[1] = test system: Trypanosoma brucei brucei; assay: Antitrypanosomal activity against Trypanosoma brucei brucei S427 after 72 hrs; type: functional, organism-based; settings: S427, 72 h
[2] = Binding affinity at d(CGCGAATTCGCG) synthetic oligomer duplex assessed as increase in melting temperature
Outline: (§1)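 UV thermal melting in MES buffer (0.01 M MES, 0.1 M NaCl, 0.001 M EDTA, pH 6.2), heated at 0.5°C/min. Oligomer duplex at 1 x 10^-6 M duplex with 1:1 compound:duplex. Poly(dA)·poly(dT) at 5 x 10^-5 M base pairs with 0.6 compound:bp. Tm taken from the first-derivative maximum of absorbance vs temperature. ΔTm = Tm(complex) − Tm(DNA).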

[3] = test system: Trypanosoma brucei rhodesiense; assay: Antitrypanosomal activity against Trypanosoma brucei rhodesiense STIB900 after 72 hrs; type: functional, organism-based; settings: STIB900, 72 h
[4] = Binding affinity to poly(dA).poly(dT) assessed as increase in melting temperature; outline: as §1
[5] = test system: Trypanosoma brucei brucei; assay: Drug level in Trypanosoma brucei brucei S427 at 7.5 uM after 8 hrs; type: ADME, organism-based
Outline: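 About 10^6 trypanosomes incubated with 7.5 µM diamidine for 1 to 8 h. Intracellular concentration measured by HPLC (fluorescence detection at excitation/emission maxima, formate buffer/acetonitrile gradient, reversed-phase column) or LC/MS. Reported as mean ± standard error.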

[6] = test system: Trypanosoma brucei brucei; assay: Drug level in Trypanosoma brucei brucei S427 at 7.5 uM after 24 hrs; type: ADME, organism-based

Structure (SMILES)	pIC50 [1]	ΔTm [2]	pIC50 [3]	ΔTm [4]	Drug uptake [5]	Drug uptake [6]
c1cc(-c2ccc(-c3ccc(C4=NCCCN4)cc3)o2)ccc1C1=NCCCN1	6.59	15.1 °C	7.48	27 °C	–	–
N=C(NC1CCCC1)c1ccc(-c2ccc(-c3ccc(C(=N)NC4CCCC4)cc3)o2)cc1	7.00	16 °C	7.22	27 °C	30 mM	–
Cc1cc(C(=N)N)ccc1-c1ccc(-c2ccc(C(=N)N)cn2)o1	8.00	10.6 °C	8.01	16.7 °C	–	–
N=C(NC1CCCCC1)c1ccc(-c2ccc(-c3ccc(C(=N)NC4CCCCC4)cc3)o2)cc1	6.92	16.8 °C	7.17	27 °C	30 mM	–
N=C(N)c1ccc(-c2coc(-c3ccc(C(=N)N)cc3)c2)cc1	8.68	10.4 °C	8.77	17.1 °C	30 mM	–
N=C(N)c1ccc(Cc2ccc(-c3ccc(C(=N)N)cn3)o2)cc1	6.50	0.4 °C	6.83	3.1 °C	–	–
N=C(N)c1ccc(-c2ccc(-c3ccc(C(=N)N)cc3O)o2)nc1	7.49	10.4 °C	7.49	16.4 °C	–	–
N=C(N)c1ccc(-c2ccc(-c3ccc(C(=N)N)cn3)o2)nc1	7.89	8.4 °C	7.72	16 °C	–	–
N=C(N)c1ccc(-c2ccc(-c3ccc(C(=N)N)cc3)o2)cc1 [FURAMIDINE]	8.15	8.9 °C	–	26.2 °C	4.5 mM	12 mM
N=C(N)c1ccc(-c2ccc(-c3ccc(C(=N)N)nc3)o2)cc1	8.48	10.4 °C	8.68	23.3 °C	9.3 mM	–
N=C(N)c1ccc(-c2ccc(-c3ccc(C(=N)N)cn3)o2)cc1	8.47	11.2 °C	–	20 °C	1 mM	3 mM
c1cc(-c2ccc(-c3ccc(C4=NCCN4)cc3)o2)ccc1C1=NCCN1	6.60	11 °C	6.61	19.3 °C	–	–
N=C(N)c1ccc(-c2ccc(-c3ccc(C(=N)N)cc3F)o2)c(F)c1	7.83	8.2 °C	8.10	15.2 °C	–	–
